Reference: ChEMBL document CHEMBL4706495, “A novel class of small molecule inhibitors with radioprotective properties” (Eur J Med Chem, 2020)
The source made the active and inactive calls. The rule behind the calls is not given here.

Assays:
MCF7 [1] = assay: Cytotoxicity against human MCF7 cells assessed as cell viability at 10 uM measured after 48 hrs by WST-1 assay relative to control; type: functional; details: read-out: Activity
How it was run: (§1)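 Ten-line human panel (9 cancer, 1 non-cancerous). Cells were seeded at a pre-established optimal density (500–30 × 10³ per well) and settled overnight. Compounds came from 10 mM DMSO stocks and were tested at two concentrations. WST-1 readout followed the manufacturer's protocol at the end of cultivation. Viability is expressed as % of untreated control cells, mean of three independent experiments.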

Jurkat [2] = assay: Cytotoxicity against human Jurkat cells assessed as cell viability at 100 uM measured after 48 hrs by WST-1 assay relative to control; type: functional; details: read-out: Activity; how it was run: as §1
MCF7 [3] = assay: Cytotoxicity against human MCF7 cells assessed as cell viability at 100 uM measured after 48 hrs by WST-1 assay relative to control; type: functional; details: read-out: Activity; how it was run: as §1
[4] = Toxicity in C57Bl/6 mouse assessed as average body weight at 100 mg/kg, ip and measured immediately (reference value: 26.3 +/- 2.4 g); type: organism-based; details: in vivo
A549 [5] = assay: Cytotoxicity against human A549 cells assessed as cell viability at 10 uM measured after 48 hrs by WST-1 assay relative to control; type: functional; details: read-out: Activity; how it was run: as §1
[6] = Cytotoxicity against human MRC5 cells assessed as cell viability at 10 uM measured after 48 hrs by WST-1 assay relative to control; type: cell-based; details: read-out: Activity; how it was run: as §1
A549 [7] = assay: Cytotoxicity against human A549 cells assessed as cell viability at 100 uM measured after 48 hrs by WST-1 assay relative to control; type: functional; details: read-out: Activity; how it was run: as §1
Mus musculus [8] = assay: Radioprotective activity in C57Bl/6 mouse assessed as average body weight at 100 mg/kg, ip administered 5 min prior to gamma-irradation at 8.5 Gy and measured after 30 days; type: functional
Mus musculus [9] = assay: Radioprotective activity in C57Bl/6 mouse assessed as median survival time at 100 mg/kg, ip administered 5 min prior to gamma-irradation at 8.5 Gy and measured after 30 days (reference value: 12 days); type: functional
HeLa [10] = assay: Cytotoxicity against human HeLa cells assessed as cell viability at 100 uM measured after 48 hrs by WST-1 assay relative to control; type: functional; details: read-out: Activity; how it was run: as §1
[11] = Toxicity in C57Bl/6 mouse assessed as average body weight at 100 mg/kg, ip measured after 30 days (reference value: 27 +/ 3.2 g); type: organism-based; details: in vivo, 720 h, time 30 day
PANC-1 [12] = assay: Cytotoxicity against human PANC-1 cells assessed as cell viability at 10 uM measured after 48 hrs by WST-1 assay relative to control; type: functional; details: read-out: Activity; how it was run: as §1
Mus musculus [13] = assay: Radioprotective activity in C57Bl/6 mouse assessed as average body weight at 100 mg/kg, ip administered 5 min prior to gamma-irradation at 8.5 Gy and measured immediately (reference value: 25.4 +/- 2.6 g); type: functional
HeLa [14] = assay: Cytotoxicity against human HeLa cells assessed as cell viability at 10 uM measured after 48 hrs by WST-1 assay relative to control; type: functional; details: read-out: Activity; how it was run: as §1
MOLT-4 [15] = assay: Cytotoxicity against human MOLT-4 cells assessed as cell viability at 10 uM measured after 48 hrs by WST-1 assay relative to control; type: functional; details: read-out: Activity; how it was run: as §1
[16] = Toxicity in C57Bl/6 mouse assessed as change in body weight at 100 mg/kg, ip measured after 30 days (reference value: 103 +/- 12 %); type: organism-based; details: in vivo, 720 h, time 30 day
Mus musculus [17] = assay: Radioprotective activity in C57Bl/6 mouse assessed as body weight gain at 100 mg/kg, ip administered 5 min prior to gamma-irradation at 8.5 Gy measured after 30 days relative to control; type: functional
A2780 [18] = assay: Cytotoxicity against human A2780 cells assessed as cell viability at 100 uM measured after 48 hrs by WST-1 assay relative to control; type: functional; details: read-out: Activity; how it was run: as §1
MOLT-4 [19] = assay: Cytotoxicity against human MOLT-4 cells assessed as cell viability at 100 uM measured after 48 hrs by WST-1 assay relative to control; type: functional; details: read-out: Activity; how it was run: as §1
Mus musculus [20] = assay: Radioprotective activity in C57Bl/6 mouse assessed as increase in absolute T-lymphocytes at 100 mg/kg, ip pretreated with compound for 5 min followed by gamma irradiation at 8.5 Gy and measured after 12 to 30 days by flow cytometry; type: functional, organism-based
How it was run: (§2)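 C57Bl/6 mice receive 100 mg/kg i.p. 5 min before a single 8.5 Gy ⁶⁰Co γ dose. At 7, 12 and 30 days post-irradiation, 100 µl peripheral blood is stained with anti-CD3ε, CD19 and NK1.1 antibodies for 30 min at 4 °C in the dark. Samples are washed twice and analysed by flow cytometry for T, B and NK cells. Mean ± SEM.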

PANC-1 [21] = assay: Cytotoxicity against human PANC-1 cells assessed as cell viability at 100 uM measured after 48 hrs by WST-1 assay relative to control; type: functional; details: read-out: Activity; how it was run: as §1
[22] = Cytotoxicity against human MRC5 cells assessed as cell viability at 100 uM measured after 48 hrs by WST-1 assay relative to control; type: cell-based; details: read-out: Activity; how it was run: as §1
SAOS-2 [23] = assay: Cytotoxicity against human SAOS-2 cells assessed as cell viability at 10 uM measured after 48 hrs by WST-1 assay relative to control; type: functional; details: read-out: Activity; how it was run: as §1
Jurkat [24] = assay: Cytotoxicity against human Jurkat cells assessed as cell viability at 10 uM measured after 48 hrs by WST-1 assay relative to control; type: functional; details: read-out: Activity; how it was run: as §1
A549 [25] = assay: Cytotoxicity against human A549 cells assessed as reduction in cell viability incubated for 24 hrs by MTT assay; type: functional, cell-based; details: A549, 24 h
How it was run: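 A-549 cells in DMEM with 10% FBS and 1% penicillin-streptomycin were attached overnight. Compounds were prepared in PBS and serially diluted in DMEM, then incubated 24 h. Viability was read by colorimetric MTT reduction against an untreated control on each plate (100%). IC50 came from four-parameter nonlinear regression of the log concentration-response curve, mean ± SEM. MTC is the highest concentration not differing from control (t-test).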

Mus musculus [26] = assay: Radioprotective activity in C57Bl/6 mouse assessed as increase in absolute B-lymphocytes at 100 mg/kg, ip pretreated with compound for 5 min followed by gamma irradiation at 8.5 Gy and measured after 12 to 30 days by flow cytometry; type: functional, organism-based; how it was run: as §2
SAOS-2 [27] = assay: Cytotoxicity against human SAOS-2 cells assessed as cell viability at 100 uM measured after 48 hrs by WST-1 assay relative to control; type: functional; details: read-out: Activity; how it was run: as §1
HT-29 [28] = assay: Cytotoxicity against human HT-29 cells assessed as cell viability at 100 uM measured after 48 hrs by WST-1 assay relative to control; type: functional; details: read-out: Activity; how it was run: as §1
Mus musculus [29] = assay: Radioprotective activity in C57Bl/6 mouse assessed as increase in absolute NK population at 100 mg/kg, ip pretreated with compound for 5 min followed by gamma irradiation at 8.5 Gy and measured after 12 to 30 days by flow cytometry; type: functional, organism-based; how it was run: as §2
[30] = Toxicity in C57Bl/6 mouse assessed as mouth death at 100 mg/kg, ip measured after 30 days; type: organism-based; details: in vivo, 720 h, time 30 day
How it was run: (§3)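 Safety in C57Bl/6 mice (27 ± 3 g) given a single 100 mg/kg i.p. injection without irradiation. Deaths, adverse effects and body weight followed over 30 days against an untreated control group. Weight reported as change from day 0.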

HT-29 [31] = assay: Cytotoxicity against human HT-29 cells assessed as cell viability at 10 uM measured after 48 hrs by WST-1 assay relative to control; type: functional; details: read-out: Activity; how it was run: as §1
A549 [32] = assay: Cytotoxicity against human A549 cells assessed as maximum tolerated concentration incubated for 24 hrs by MTT assay; type: functional
How it was run: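 A-549 cells in DMEM with 10% FBS and 1% penicillin-streptomycin, left to attach overnight. Compounds made up in PBS, serially diluted in DMEM, incubated 24 h, then viability read by MTT reduction against untreated controls on each plate. MTC taken as the highest concentration showing no significant difference from non-treated control (t-test).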

[33] = Toxicity in C57Bl/6 mouse assessed as adverse effects at 100 mg/kg, ip measured after 30 days; type: organism-based; details: in vivo, 720 h, time 30 day; how it was run: as §3
MOLT-4 [34] = assay: Radioprotective activity against gamma irradiation-induced apoptosis in human MOLT-4 cells assessed as viable cells at 100 uM pretreated with compound for 1 hr followed by gamma irradiation and measured after 24 hrs by annexinV/propidium iodide staining based flow cytometry (reference value: 40 %); type: functional; details: MOLT-4, light or radiation study, time 25 hrs, read-out: Activity
A2780 [35] = assay: Cytotoxicity against human A2780 cells assessed as cell viability at 10 uM measured after 48 hrs by WST-1 assay relative to control; type: functional; details: read-out: Activity; how it was run: as §1
SAOS-2 [36] = assay: Cytotoxicity against human SAOS-2 cells assessed as cell viability at 1 uM measured after 48 hrs by WST-1 assay relative to control; type: functional; details: read-out: Activity
HT-29 [37] = assay: Cytotoxicity against human HT-29 cells assessed as cell viability at 1 uM measured after 48 hrs by WST-1 assay relative to control; type: functional; details: read-out: Activity
A2780 [38] = assay: Cytotoxicity against human A2780 cells assessed as cell viability at 1 uM measured after 48 hrs by WST-1 assay relative to control; type: functional; details: read-out: Activity
PANC-1 [39] = assay: Cytotoxicity against human PANC-1 cells assessed as cell viability at 1 uM measured after 48 hrs by WST-1 assay relative to control; type: functional; details: read-out: Activity
A549 [40] = assay: Cytotoxicity against human A549 cells assessed as cell viability at 1 uM measured after 48 hrs by WST-1 assay relative to control; type: functional; details: read-out: Activity
MOLT-4 [41] = assay: Cytotoxicity against human MOLT-4 cells assessed as cell viability at 1 uM measured after 48 hrs by WST-1 assay relative to control; type: functional; details: read-out: Activity
HeLa [42] = assay: Cytotoxicity against human HeLa cells assessed as cell viability at 1 uM measured after 48 hrs by WST-1 assay relative to control; type: functional; details: read-out: Activity
Jurkat [43] = assay: Cytotoxicity against human Jurkat cells assessed as cell viability at 1 uM measured after 48 hrs by WST-1 assay relative to control; type: functional; details: read-out: Activity
[44] = Cytotoxicity against human MRC5 cells assessed as cell viability at 1 uM measured after 48 hrs by WST-1 assay relative to control; type: cell-based; details: read-out: Activity
MCF7 [45] = assay: Cytotoxicity against human MCF7 cells assessed as cell viability at 1 uM measured after 48 hrs by WST-1 assay relative to control; type: functional; details: read-out: Activity

SMILES: COc1cc([N+](=O)[O-])ccc1OCC(O)CN1CCN(CCO)CC1 (stereo not given)
- viability at 10 µM (MCF7 [1]): 103%
- viability at 100 µM (Jurkat [2]): 92%
- viability at 100 µM (MCF7 [3]): 98%
- Activity [4]: 27.8 g
- viability at 10 µM (A549 [5]): 93%
- viability at 48 h, 10 µM [6]: 97%
- viability at 100 µM (A549 [7]): 105%
- Activity (Mus musculus [8]): 26.5 g
- MST (Mus musculus [9]): 11 days
- viability at 100 µM (HeLa [10]): 108%
- Activity [11]: 28.5 g
- viability at 10 µM (PANC-1 [12]): 92%
- Activity (Mus musculus [13]): 26.1 g
- viability at 10 µM (HeLa [14]): 101%
- viability at 10 µM (MOLT-4 [15]): 92%
- Activity [16]: 103%
- Activity (Mus musculus [17]): 101%
- viability at 100 µM (A2780 [18]): 95%
- viability at 100 µM (MOLT-4 [19]): 99%
- Activity (Mus musculus [20]): Active
- viability at 100 µM (PANC-1 [21]): 105%
- viability at 48 h, 100 µM [22]: 97%
- viability at 10 µM (SAOS-2 [23]): 103%
- viability at 10 µM (Jurkat [24]): 101%
- IC50 (A549 [25]): 4.45 mM
- Activity (Mus musculus [26]): Active
- viability at 100 µM (SAOS-2 [27]): 94%
- viability at 100 µM (HT-29 [28]): 111%
- Activity (Mus musculus [29]): Active
- Activity [30]: Non-Toxic
- viability at 10 µM (HT-29 [31]): 99%
- MTD (A549 [32]): 0.78 mM
- Activity [33]: Non-Toxic
- viability at 100 µM (MOLT-4 [34]): 59%
- viability at 10 µM (A2780 [35]): 99%

SMILES: COc1cccc2c1C(=O)c1c(O)c3c(c(O)c1C2=O)C[C@@](O)(C(=O)CO)C[C@@H]3O[C@H]1C[C@H](N)[C@H](O)[C@H](C)O1 [DOXORUBICIN]
- viability at 1 µM (SAOS-2 [36]): 22%
- viability at 1 µM (HT-29 [37]): 55%
- viability at 1 µM (A2780 [38]): 8%
- viability at 1 µM (PANC-1 [39]): 78%
- viability at 1 µM (A549 [40]): 42%
- viability at 1 µM (MOLT-4 [41]): 1%
- viability at 1 µM (HeLa [42]): 76%
- viability at 1 µM (Jurkat [43]): 2%
- viability at 48 h, 1 µM [44]: 22%
- viability at 1 µM (MCF7 [45]): 32%
